Measurements published in ChEMBL document CHEMBL3414523, “FimH antagonists: bioisosteres to improve the in vitro and in vivo PK/PD profile” (J Med Chem, 2015).
Converted amounts (≈) assume the structure as drawn.

Experiments:
[1] = Kinetic solubility of the compound at 0.1 to 0.5 mM at pH 7.6 after 15 hrs by UV/Vis spectrophotometry; type: physicochemical; settings: buffer, read-out: Kinetic_solubility
[2] = Displacement of fluorescently labeled 3'-chloro-N-(2-(3-(3',6'-dihydroxy-3-oxo-3H-spiro[isobenzofuran-1,9'-xanthene]-5-yl)thioureido)ethyl)-4'-((2R,3S,4S,5S,6R)-3,4,5-trihydroxy-6-(hydroxymethyl)tetrahydro-2H-pyran-2-yloxy)biphenyl-4-carboxamide from Escherichia coli recombinant 6-His-tagged FimH CRD expressed in Escherichia coli HM125 after 24 hrs by fluorescence polarization assay
In short: (§1)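 Competitive fluorescence polarization with His6-tagged FimH CRD (thrombin cleavage site) and fixed fluorescent reporter ligand, 24 h incubation to reach equilibrium; polarized excitation 485 nm, emission 528 nm on a plate reader. IC50 from four-parameter nonlinear least-squares fit, converted to KD by a modified Cheng–Prusoff equation accounting for ligand depletion.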

[3] = Displacement of n-heptyl 2-deoxy-alpha-D-mannopyranoside from Escherichia coli recombinant 6-His-tagged FimH CRD expressed in Escherichia coli HM125 after 20 mins by isothermal titration calorimetry
[4] = Apparent permeability across apical to basolateral side in human Caco2 cells by LC/MS analysis; settings: Caco-2
[5] = Apparent permeability across basolateral to apical side in human Caco2 cells by LC/MS analysis; settings: Caco-2
[6] = Plasma protein binding in human by equilibrium dialysis method; type: ADME, cell-free; settings: read-out: PPB (converted)
[7] = Half life in rat liver microsomes at 2 uM after 10 mins by LC/MS/MS analysis
physchem [8] = settings: octanol/water, pH 7.4
[9] = Lipophilicity, log P of the compound; type: physicochemical; settings: octanol/water
[10] = Binding affinity to Escherichia coli recombinant 6-His-tagged FimH CRD expressed in Escherichia coli HM125 by isothermal titration calorimetry
physchem [11] = settings: buffer, pH 7.4
[12] = Kinetic solubility of the compound at 0.1 to 0.5 mM at pH 3 to 7.4 after 15 hrs by UV/Vis spectrophotometry; type: physicochemical; settings: buffer, read-out: Kinetic_solubility
[13] = Kinetic solubility of the compound at 0.1 to 0.5 mM at pH 6.51 after 15 hrs by UV/Vis spectrophotometry; type: physicochemical; settings: buffer, read-out: Kinetic_solubility
[14] = Half life in rat liver microsomes at 2 uM after 10 mins by LC/MS/MS analysis in presence of NADPH; type: ADME
[15] = Kinetic solubility of the compound at 0.1 to 0.5 mM at pH 6.61 after 15 hrs by UV/Vis spectrophotometry; type: physicochemical; settings: buffer, read-out: Kinetic_solubility
[16] = Effective permeability coefficient, log Pe after 16 hrs by PAMPA; type: ADME
[17] = Initial plasma concentration in C3H/HeN mouse at 50 mg/kg, iv; type: ADME, organism-based; design: dose 50 mg/kg, route intravenous
Mus musculus [18] = assay: Volume of distribution in C3H/HeN mouse at 50 mg/kg, iv; type: ADME, organism-based; design: dose 50 mg/kg, route intravenous; settings: in vivo
Mus musculus [19] = assay: Half life in C3H/HeN mouse at 50 mg/kg, iv; type: ADME, organism-based; design: dose 50 mg/kg, route intravenous; settings: in vivo
[20] = AUC (0 to infinity) in C3H/HeN mouse at 50 mg/kg, iv; type: ADME, organism-based; design: time infinity, dose 50 mg/kg, route intravenous; settings: plasma
Mus musculus [21] = assay: Total clearance in C3H/HeN mouse at 50 mg/kg, iv; type: ADME, organism-based; design: dose 50 mg/kg, route intravenous; settings: in vivo
[22] = Cmax in urine of C3H/HeN mouse at 50 mg/kg, iv; type: ADME, organism-based; design: dose 50 mg/kg, route intravenous
[23] = Binding affinity to Escherichia coli recombinant 6-His-tagged FimH CRD expressed in Escherichia coli HM125 after 24 hrs by competitive fluorescence polarization assay; in short: as §1
[24] = Dissociation constant, pKa of the compound by NMR spectroscopy; type: physicochemical
physchem [25] = settings: buffer, pH 3
Escherichia coli [26] = assay: (§2) Antimicrobial activity against Escherichia coli UTI89 infected in C3H/HeN mouse urinary tract infection model assessed as bacterial load reduction in bladder at 10 mg/kg, po formulated with 5% DMSO in PBS containing 1% Tween 80 administered 40 mins prior to infection measured after 3 hrs relative to control; type: functional
Escherichia coli [27] = assay: as §2, with “kidney” for “bladder”; type: functional
Escherichia coli [28] = assay: Inhibition of adhesion of Escherichia coli UTI89 clinical isolate to human 5637 cells assessed as MAC90 after 10 mins by flow cytometry; type: functional
[29] = Initial plasma concentration in C3H/HeN mouse at 0.625 mg/kg, iv; type: ADME, organism-based; design: dose 0.625 mg/kg, route intravenous
Mus musculus [30] = assay: Volume of distribution in C3H/HeN mouse at 0.625 mg/kg, iv; type: ADME, organism-based; design: dose 0.625 mg/kg, route intravenous; settings: in vivo
Mus musculus [31] = assay: Half life in C3H/HeN mouse at 0.625 mg/kg, iv; type: ADME, organism-based; design: dose 0.625 mg/kg, route intravenous; settings: in vivo
[32] = AUC (0 to infinity) in C3H/HeN mouse at 0.625 mg/kg, iv; type: ADME, organism-based; design: time infinity, dose 0.625 mg/kg, route intravenous; settings: plasma
[33] = Total clearance in C3H/HeN mouse at 0.625 mg/kg, iv; type: ADME, organism-based; design: dose 0.625 mg/kg, route intravenous; settings: in vivo
[34] = Cmax in urine of C3H/HeN mouse at 0.625 mg/kg, iv; type: ADME, organism-based; design: dose 0.625 mg/kg, route intravenous
Escherichia coli [35] = assay: Antimicrobial activity against Escherichia coli UTI89 infected in C3H/HeN mouse urinary tract infection model assessed as bacterial load reduction in bladder at 1.25 mg/kg, po administered 40 mins prior to infection measured after 3 hrs (reference value: 6.6 log10 CFU); type: functional
Escherichia coli [36] = assay: Antimicrobial activity against Escherichia coli UTI89 infected in C3H/HeN mouse urinary tract infection model assessed as bacterial load reduction in kidney at 1.25 mg/kg, po administered 40 mins prior to infection measured after 3 hrs (reference value: 6 log10 CFU); type: functional

N#Cc1ccc(-c2ccc(O[C@H]3O[C@H](CO)[C@@H](O)[C@H](O)[C@@H]3O)cc2)cc1
solubility kinetic at 15 h [1]: 186 µg/mL (≈ 520 µM)
Kd [2]: 2 nM
Kd [3]: 2.8 nM
Papp A→B [4]: 2 ×10⁻⁶ cm/s
Papp B→A [5]: 13.2 ×10⁻⁶ cm/s
fraction unbound [6]: 0.01
half-life at 10 min, 2 µM ([7]; liver microsomes): > 60 min
logD at 2 h, 1 µM (physchem [8]): 1.4

OC[C@H]1O[C@H](Oc2ccc(-c3ccccc3)cc2)[C@@H](O)[C@@H](O)[C@@H]1O
logP [9]: 2.1
Kd [2]: 15.1 nM
Kd [10]: 17.7 nM
Papp A→B [4]: 10 ×10⁻⁶ cm/s
Papp B→A [5]: 19 ×10⁻⁶ cm/s
fraction unbound [6]: 0.07
solubility kinetic at 15 h, 500 µM (physchem [11]): 21 µg/mL (≈ 63.2 µM)
logD at 2 h, 1 µM (physchem [8]): 2.1

CCCCCCCO[C@H]1O[C@H](CO)[C@@H](O)[C@H](O)[C@@H]1O
Kd [2]: 28.3 nM
Kd [10]: 28.9 nM
solubility kinetic at 15 h [12]: > 3000 µg/mL
Papp A→B [4]: 7 ×10⁻⁶ cm/s
Papp B→A [5]: 9.4 ×10⁻⁶ cm/s
half-life at 10 min, 2 µM ([7]; microsomes): 13 min

COC(=O)c1ccc(-c2ccc(O[C@H]3O[C@H](CO)[C@@H](O)[C@H](O)[C@@H]3O)cc2)cc1
solubility kinetic at 15 h [13]: 33.8 µg/mL (≈ 86.6 µM)
Kd [2]: 3.6 nM
half-life at 2 µM [14]: 1 min
Papp A→B [4]: 4.23 ×10⁻⁶ cm/s
logD at 2 h, 1 µM (physchem [8]): 2.14

O=C(O)c1ccc(-c2ccc(O[C@H]3O[C@H](CO)[C@@H](O)[C@H](O)[C@@H]3O)cc2)cc1
solubility kinetic at 15 h [15]: > 3000 µg/mL
log Pe [16]: impermeable
Kd [2]: 17.9 nM
Kd [10]: 15 nM
half-life at 10 min, 2 µM ([7]; liver microsomes): > 60 min
C0 [17]: 40 µg/mL
Vz (Mus musculus [18]): 25.2 mL
t1/2 (Mus musculus [19]): 19.8 min
AUC(0-inf) [20]: 23500 ng·h/mL
CL (Mus musculus [21]): 53.1 mL/h
Cmax [22]: 300 µg/mL
logD at 2 h, 1 µM (physchem [8]): < -1.5

O=C(NCCNC(=S)Nc1ccc2c(c1)C(=O)OC21c2ccc(O)cc2Oc2cc(O)ccc21)c1ccc(-c2ccc(O[C@H]3O[C@H](CO)[C@@H](O)[C@H](O)[C@@H]3O)c(Cl)c2)cc1
Kd [23]: 1.7 nM

OC[C@H]1O[C@H](Oc2ccc(-c3ccc(-c4nnn[nH]4)cc3)cc2)[C@@H](O)[C@@H](O)[C@@H]1O
Kd [2]: 5.7 nM
pKa [24]: 3.7

N#CNC(=O)c1ccc(-c2ccc(O[C@H]3O[C@H](CO)[C@@H](O)[C@H](O)[C@@H]3O)cc2)cc1
Kd [2]: 8.4 nM
pKa [24]: 2.5
Papp A→B [4]: 0.22 ×10⁻⁶ cm/s
Papp B→A [5]: 0.29 ×10⁻⁶ cm/s
solubility kinetic at 15 h, 500 µM (physchem [25]): > 150 µg/mL
solubility kinetic at 15 h, 500 µM (physchem [11]): > 150 µg/mL
logD at 2 h, 1 µM (physchem [8]): -1.1

N#Cc1ccc(-c2ccc(O[C@H]3O[C@H](CO)[C@@H](O)[C@H](O)[C@@H]3O)c(Cl)c2)cc1
log10cfu (Escherichia coli [26]): 2.68
log10cfu (Escherichia coli [27]): 1.04
Activity (Escherichia coli [28]): 0.094 µg/mL
C0 [29]: 0.36 µg/mL
Kd [2]: < 1 nM
Kd [3]: 1.3 nM
Papp A→B [4]: 2.2 ×10⁻⁶ cm/s
Papp B→A [5]: 22.1 ×10⁻⁶ cm/s
fraction unbound [6]: 0.11
half-life at 10 min, 2 µM ([7]; liver microsomes): > 60 min
Vz (Mus musculus [30]): 52.8 mL
t1/2 (Mus musculus [31]): 10.2 min
AUC(0-inf) [32]: 70 ng·h/mL
clearance [33]: 3.63 mL/min
Cmax [34]: 10 µg/mL
log10cfu (Escherichia coli [35]): 1.78
log10cfu (Escherichia coli [36]): 1.07
solubility kinetic at 15 h, 500 µM (physchem [11]): 192 µg/mL (≈ 490 µM)
logD at 2 h, 1 µM (physchem [8]): 2.1

NC(=O)c1ccc(-c2ccc(O[C@H]3O[C@H](CO)[C@@H](O)[C@H](O)[C@@H]3O)cc2)cc1
Kd [2]: 2.8 nM
Papp A→B [4]: 0.12 ×10⁻⁶ cm/s
Papp B→A [5]: 0.61 ×10⁻⁶ cm/s
solubility kinetic at 15 h, 500 µM (physchem [11]): 12 µg/mL (≈ 32 µM)
logD at 2 h, 1 µM (physchem [8]): 0.5

CNC(=O)c1ccc(-c2ccc(O[C@H]3O[C@H](CO)[C@@H](O)[C@H](O)[C@@H]3O)cc2)cc1
Kd [2]: 2.9 nM
Kd [3]: 4.3 nM
Papp A→B [4]: 1.1 ×10⁻⁶ cm/s
Papp B→A [5]: 0.87 ×10⁻⁶ cm/s
solubility kinetic at 15 h, 500 µM (physchem [11]): 122 µg/mL (≈ 313 µM)
logD at 2 h, 1 µM (physchem [8]): 0.8

O=C(c1ccc(-c2ccc(O[C@H]3O[C@H](CO)[C@@H](O)[C@H](O)[C@@H]3O)cc2)cc1)N1CCOCC1
Kd [2]: 3 nM
Kd [3]: 5 nM
Papp A→B [4]: 0.18 ×10⁻⁶ cm/s
Papp B→A [5]: 1.3 ×10⁻⁶ cm/s
fraction unbound [6]: 0.52
half-life at 10 min, 2 µM ([7]; liver microsomes): > 60 min
C0 [17]: 110 µg/mL
Vz (Mus musculus [18]): 28.3 mL
t1/2 (Mus musculus [19]): 24 min
AUC(0-inf) [20]: 25300 ng·h/mL
CL (Mus musculus [21]): 49.4 mL/h
Cmax [22]: 4610 µg/mL
solubility kinetic at 15 h, 500 µM (physchem [11]): > 250 µg/mL
logD at 2 h, 1 µM (physchem [8]): 0.2

CS(=O)(=O)c1ccc(-c2ccc(O[C@H]3O[C@H](CO)[C@@H](O)[C@H](O)[C@@H]3O)cc2)cc1
Kd [2]: 1.7 nM
Kd [3]: 3 nM
Papp A→B [4]: 0.36 ×10⁻⁶ cm/s
Papp B→A [5]: 1.76 ×10⁻⁶ cm/s
fraction unbound [6]: 0.01
half-life at 10 min, 2 µM ([7]; liver microsomes): > 60 min
solubility kinetic at 15 h, 500 µM (physchem [11]): 246 µg/mL (≈ 599 µM)
logD at 2 h, 1 µM (physchem [8]): 0.4

CNS(=O)(=O)c1ccc(-c2ccc(O[C@H]3O[C@H](CO)[C@@H](O)[C@H](O)[C@@H]3O)cc2)cc1
Kd [2]: 2.7 nM
Kd [3]: 3.5 nM
fraction unbound [6]: < 0.01
half-life at 10 min, 2 µM ([7]; liver microsomes): > 60 min
C0 [17]: 152 µg/mL
Vz (Mus musculus [18]): 19.5 mL
t1/2 (Mus musculus [19]): 114 min
AUC(0-inf) [20]: 175000 ng·h/mL
CL (Mus musculus [21]): 7.1 mL/h
Cmax [22]: 387 µg/mL

OC[C@H]1O[C@H](Oc2ccc(-c3cc(F)c(O)c(F)c3)cc2)[C@@H](O)[C@@H](O)[C@@H]1O
Kd [2]: 3.7 nM
pKa [24]: 6.5
Papp A→B [4]: 0.4 ×10⁻⁶ cm/s
Papp B→A [5]: 1.9 ×10⁻⁶ cm/s
solubility kinetic at 15 h, 500 µM (physchem [11]): > 150 µg/mL
logD at 2 h, 1 µM (physchem [8]): 1.1

O=C(NCCOCCOCCNC(=S)Nc1ccc2c(c1)C(=O)OC21c2ccc(O)cc2Oc2cc(O)ccc21)c1ccc(-c2ccc(O[C@H]3O[C@H](CO)[C@@H](O)[C@H](O)[C@@H]3O)c(Cl)c2)cc1
Kd [23]: 9.9 nM
